Dynein cargo inh = dynein cargo transport inhibition; z-score, hits read low; 3617.4 mouse cells, GR-EGFP nuclear translocation imaging; test concentration mostly 20 µM; stimulated with dexamethasone, 1 µM; hits give low values; 220,000 tested, 0.47% active;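 active means plate z-score of nuclear minus cytoplasmic receptor signal below a set negative limit, without overly bright fluorescence or cell loss, cut at about -3.5 in these data, passing the limit was not always enough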;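 further: z-score of nuclear minus cytoplasmic ring GR-EGFP intensity difference per well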
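Also added: dexamethasone, 1.0 µM final. Medium: tet-free, stripped-serum medium. Detection: fixed, Hoechst-stained cells imaged at 10x for EGFP. Read-out: nuclear-to-cytoplasmic GR-EGFP distribution per well. Times: induction 48 h, compound 1 h, agonist 30 min.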
Hsp70 activator = transcriptional activators of Hsp70; HeLa Hsp70 promoter luciferase reporter, luminescence; scaled: vehicle 0, proteasome-inhibitor control 100%; 200,000 tested, 0.04% active; activation, % at 10 µM;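 active means activation above the mean across all tested compounds plus 3 SD, cutoff set per campaign, cut at about 5.5% in these data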;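 further: 100% = MG132 at 30 µM as the positive control and 0% = DMSO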
EP2 mod = modulators of human EP2 prostaglandin E2 receptor | 260,000 tested, 0.83% active | EP2-expressing cells, cAMP HTRF FRET, PGE2 co-stimulation | induction, % at 25 µM | P43116;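 active means compounds whose cAMP rise, as percent of the full-agonist control response, exceeds 60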;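 further: rat C6 glioma line stably carrying human EP2 under a CMV promoter; the protocol text gives 20 µM as final concentration; 100% = response of wells given 1 µM PGE2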
Target sequence (P43116 whole entry, looked up): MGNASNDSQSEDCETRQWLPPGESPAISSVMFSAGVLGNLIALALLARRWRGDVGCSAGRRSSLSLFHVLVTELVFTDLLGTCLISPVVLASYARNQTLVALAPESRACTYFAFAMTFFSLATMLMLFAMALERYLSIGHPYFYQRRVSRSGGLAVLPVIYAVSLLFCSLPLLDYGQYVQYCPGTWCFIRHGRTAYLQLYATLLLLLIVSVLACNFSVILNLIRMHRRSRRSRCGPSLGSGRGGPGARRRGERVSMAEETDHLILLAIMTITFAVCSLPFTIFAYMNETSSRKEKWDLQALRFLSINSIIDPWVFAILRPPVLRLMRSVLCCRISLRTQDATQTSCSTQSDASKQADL
PGE2 EP2 inh = blocks the human prostaglandin E2 receptor EP2; 260,000 tested, 0.52% active; C6 glioma cells expressing human EP2, cAMP TR-FRET; cells stimulated with saturating PGE2; inhibition, % at 25 µM;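 active means percent inhibition above 40 after rounding to a whole number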;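 further: rat C6 glioma host cells with rolipram phosphodiesterase inhibitor present; the protocol text gives 20 µM as final concentration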
* = called active by the depositor; . = no result shown. Most compounds without a hit are left out; they make up all but 1.7% or so of the library.

SMILES | Dynein cargo inh | Hsp70 activator | EP2 mod | PGE2 EP2 inh
CCOC(=O)C1(c2ccccc2)CCN(Cc2cccc(C(=O)O)c2)CC1 | 0.149 | -0.3 | 18.0 | 25.4
CCCn1cc(CN2C3CCC2CC(O)(c2ccccc2F)C3)cn1 (centres undefined) | . | . | -32.5 | 5.8
Cc1c(/C=C2/CC3C4CC=C5CC(O)CCC5(C)C4CCC3(C)C2=O)cnn1C (centres undefined) | 0.398 | -0.5 | . | .
Cn1c(O)c(C=NCc2ccco2)c(=O)n(C)c1=O | -0.338 | 0.1 | 3.1 | 4.1
COCCc1ncc(CN2C3CCC2CC(O)(c2ccc(F)cc2)C3)cn1 (centres undefined) | . | . | -132.3 | 2.2
CCCCC[CH2][Hg][n+]1c[nH]c2nc(N)[nH]c(=S)c21 | . | . | -28.5 | 99.9*
C#CCOc1ccc(CN2C3CCC2CC(O)(c2ccc(OC)cc2)C3)cc1 (centres undefined) | . | . | -44.2 | 5.6
CN(C)CCN(C(=O)Cc1csc(-c2cccc(F)c2)n1)C1CCCC1 | . | . | -59.8 | 13.1
COc1ccc(C(F)(F)F)cc1N1C(=O)CC(=O)NC1=O | . | . | 2.0 | 8.8
CC1=C2C(=O)[C@H]3[C@@H](CC=C4C[C@@H](O)CC[C@@]43C)[C@@H]2CC[C@@]12O[C@@H]1C[C@H](C)CN[C@H]1[C@@H]2C | . | . | 18.5 | 41.0*
O=C(O)[C@@H](O)[C@@H](O)[C@@H]1[O][Sb][O][C@@H]1CO | . | . | 10.1 | 51.0*
COC(=O)C1=C(N)Oc2c(c(=O)oc3ccccc23)C1c1cccc(C(F)(F)F)c1 (centres undefined) | . | . | -11.0 | 6.3
COc1cc2c3cc1Oc1c(O)c(OC)cc4c1[C@@H](Cc1ccc(cc1)Oc1cc(ccc1O)C[C@@H]3N(C)CC2)N(C)CC4 | . | . | -7.2 | 48.2*
CC[C@@H]1[C@@H]2Cc3ccc(O)cc3[C@@]1(CC)CCN2C | . | . | 14.4 | 51.7*
Cc1cccc(NP(=O)(Oc2ccccc2F)Oc2ccccc2F)c1C | 1.12 | -0.1 | 64.8* | 7.1
CCOC(=O)C1(c2ccccc2)CCN(CC(=O)Nc2cccc3ccccc23)CC1 | -0.45 | -0.3 | 63.1* | 5.8
CN(CCC(=O)O)C1=Nc2ccc(Cl)cc2C(c2ccccc2)=[N+]([O-])C1 | . | . | 13.9 | 49.8*
CC1=CC(=O)c2c(O)cccc2C1=O | . | . | -33.6 | 79.1*
C[C@@]12CC[C@@H]3[C@H](CCC4=CC(=O)CC[C@H]43)[C@H]1CC[C@H]2OC1(O)C(=O)c2ccccc2C1=O | . | . | -40.0 | 64.2*
CO[C@H]1[C@H](O)[C@@H](O[C@@H]2[C@@H](Oc3cccc4c(O)c5c(=O)oc6ccc(C)c7c(=O)oc(c34)c5c67)O[C@@H](C)[C@H](O)[C@H]2O)O[C@@H](C)[C@@H]1O | . | . | 8.0 | 44.1*
N#CC1=C(S)N(c2ccccc2)C(c2cccnc2)NC1=O (centres undefined) | . | . | -21.9 | 9.2
COc1cc2c3cc1Oc1cc(ccc1O)C[C@@H]1c4c(cc(OC)c(O)c4Oc4ccc(cc4)C[C@H]3N(C)CC2)CCN1C | -0.497 | -0.3 | -18.3 | 18.2
COc1ccc(C2(O)CC3CCC(C2)N3Cc2cc(OC)c(OC)cc2C)cc1 (centres undefined) | . | . | -48.5 | 4.5
CCC(CC)N1CCN(Cc2cc(OC)c(OC)c(OC)c2)CC1 | . | . | -28.3 | 3.9
CN(C)C(=S)SSC(=S)N(C)C | -2.22 | -0.2 | -36.7 | 124.6*
SMILES | Dynein cargo inh | Hsp70 activator | EP2 mod | PGE2 EP2 inh
Cn1c(O)c(C=Nc2ccccc2Sc2ccccc2)c(=O)n(C)c1=O | -0.51 | 0.4 | 61.1* | 6.2
C[C@]12CC(=CO)C(=O)C[C@@H]1CC[C@@H]1[C@@H]2CC[C@@]2(C)[C@H]1CC[C@]2(C)O | . | 0.0 | . | .
COc1cccc(CN2CCN(C(=O)COc3ccccc3)[C@@H](C)C2)c1 | . | . | -93.1 | .
COc1ccc(C[C@@H]2C(=O)N[C@H](C)C(=O)N(C)[C@@H]3C(=O)N(C)[C@@H](Cc4ccc(O)c(c4)Oc4ccc(cc4)[C@H]3O)C(=O)N[C@@H](C)C(=O)N[C@H](C)C(=O)N2C)cc1 | . | . | 27.4 | 42.8*
O=C1C(Cl)=C(Cl)C(=O)C(Cl)=C1Cl | . | . | -35.7 | 109.4*
Cc1cc(C)nc(NC2=NCCN2)n1 | . | . | -14.8 | 10.7
C[C@]12Cc3cnc(-c4ccccc4)nc3C[C@@H]1CC[C@H]1[C@H]2CC[C@@]2(C)[C@H]1CC[C@]2(C)O | . | . | -0.5 | 48.8*
CC(=O)Nc1ccc(NC(=O)CN2C3CCC2CC(O)(c2ccco2)C3)cc1 (centres undefined) | . | . | -43.0 | .
COc1ccc2c3c1OC1C(OC)C=CC4C(C2)CN(C)CC341 (centres undefined) | . | . | -20.7 | 22.7
